CHOP inhibitor – inhibitors of CHOP promoter induction, primary screen, cell-based, unfolded protein response, luciferase reporter | CHO-K1 CHOP-promoter luciferase, tunicamycin-induced, 15-18 h | inhibition, % at 10 µM | 220,000 compounds, 3.8% hits | AID 2732, 2010;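 active = compounds that reduced the stress-induced luciferase reporter signal by more than about 70% of percent inhibition, limit read from the data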
A1 inh – caspase 3/7 activation in MEF A1-2A-BIM cells, primary screen, A1 inhibitor project, cell-based, luminescence, HTS; Caspase-Glo 3/7 luminescence, 3 h; percent of clofoctol response, vehicle zero; caspase activation, % (test concentration not listed); 330,000 compounds, 0.066% hits; AID 2462, 2010;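 active = over half of replicate activation scores above 10%, or exactly half above 10 with the replicate mean above 10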
XBP1 UPR activ – activators of adaptive XBP1 UPR arm, primary screen, cell-based, CHO-XBP1 luciferase reporter, luminescence, uHTS; IRE1-XBP1 UPR activation; percent of tunicamycin response, DMSO as zero; activation, % at 20 µM; 330,000 compounds, 0.33% hits;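 active = versus positive control, 20 µM dose yields 30% or more activation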
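Material: CHO cell line with stable XBP1 luciferase reporter; schedule: 16-18 h cell attachment at 37 °C, then 6 h compound exposure; signal: glow luminescence from Steady-Glo reagent; medium: serum-containing F12 medium, 10% FBS; benchmarks: tunicamycin 10 µg/mL and vehicle-only wells; read-out: percent activation relative to tunicamycin reference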
CHOP UPR activ – activators of apoptotic CHOP UPR arm, primary screen, cell-based, CHO-CHOP luciferase reporter, luminescence, uHTS | 330,000 compounds, 0.34% hits | UPR activation; percent of tunicamycin response over DMSO baseline | activation, % at 10 µM;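 active = at 10 µM dose, activation of 40% or more, normalized to positive control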
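Assay system: CHO-CHOP cells, stable luciferase reporter of PERK-eIF2a-CHOP signalling / Buffer or medium: F12 plus 10% serum / Compound dosing: one dose, 10 µM in 0.5% DMSO / Times: 6 h compound treatment, 37 °C / Technique: luciferase luminescence / Read-out: % reporter activation, DMSO baseline versus tunicamycin full activation / Benchmarks: tunicamycin and DMSO controls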
CHOP UPR conf – activators of apoptotic CHOP UPR arm, confirmation, cell-based, CHO-CHOP luciferase reporter, single concentration | shares compounds with CHOP UPR activ | CHO-CHOP cells, CHOP-luciferase reporter luminescence; percent of tunicamycin response, DMSO as zero | activation, % at 10 µM | 1,000 compounds, 64% hits; in the data active = activation above about 33%
XBP1 UPR conf – IRE1-XBP1 UPR arm activators, confirmation, cell-based, CHO-XBP1 luciferase reporter, luminescence, single concentration; 1,000 compounds, 63% hits; activation, % at 20 µM; shares compounds with XBP1 UPR activ;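 active = reporter signal at least 30% of the positive control's activation in two or more of four replicate wells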
Of the large screens only hits and unclear results are named; the others gave an inactive call (follow-up assays come after a bar, where shown); ! = a repeat was not active. Only a selection was taken, and hits are over-represented in it overall.

Cc1c(C(=O)c2cccc3ccccc23)c2cccc3c2n1[C@H](CN1CCOCC1)CO3	CHOP UPR activ 58 | CHOP UPR conf 40
COc1ccc(N2C(=O)/C(=C/C=C/c3ccccc3[N+](=O)[O-])C(=O)NC2=S)cc1	CHOP UPR activ 355 (no result: A1 inh) | CHOP UPR conf 90
CC(C)N1C(=O)/C(=C/C=C/c2ccco2)C(=O)N(Cc2ccco2)C1=O	CHOP UPR activ 45 | CHOP UPR conf 156
COc1ccc(/C=C2/C(=O)N(Cc3ccco3)C(=O)N(C(C)C)C2=O)cc1	none
NC(CCP(=O)(O)O)C(=O)O (stereo not drawn)	none (no result: A1 inh, XBP1 UPR activ, CHOP UPR activ)
CCCn1ncc(CN2CCCC(C(=O)c3cccc(OC)c3)C2)c1C (stereo not drawn)	none
CCn1c(O)c(N=Nc2cccc(S(=O)(=O)N3CCOCC3)c2)c(=O)n(CC)c1=S	CHOP UPR activ 41 | CHOP UPR conf inactive
CCCC[N+]1(C)C2CC(OC(=O)[C@H](CO)c3ccccc3)CC1C1OC12 (stereo partly drawn)	none (no result: A1 inh, XBP1 UPR activ, CHOP UPR activ)
CN1C(=O)/C(=C/c2cccn2-c2ccc3ccccc3c2)C(=O)NC1=S	XBP1 UPR activ 116, CHOP UPR activ 145 | CHOP UPR conf 151 | XBP1 UPR conf inactive
CCC(=NC1CC1)c1c(O)n(C2CCCCC2)c(=O)[nH]c1=O	none
Cc1ccc(-n2c(O)c(/C=N/c3ncc(Br)cc3Br)c(=O)[nH]c2=O)cc1	CHOP inhibitor 74, XBP1 UPR activ 31 | XBP1 UPR conf 52
COc1ccc2c3c1O[C@H]1C(=O)CC[C@@]4(O)C(C2)N(CC2CC2)CCC314 (stereo partly drawn)	none (no result: A1 inh, XBP1 UPR activ, CHOP UPR activ)
CN1CCN(/N=C/c2c(O)n(CCC3=CCCCC3)c(=S)[nH]c2=O)CC1	none
Cc1cc(C)cc(N2C(=O)NC(=O)/C(=C\c3cccn3-c3ccccc3)C2=O)c1	CHOP UPR activ 189 | CHOP UPR conf 333
C/C(=N\NC(=S)Nc1ccccc1)c1c(O)n(C)c(=O)n(C)c1=O	none
CN(N=O)c1ccc(O)c(O)c1	none (no result: A1 inh, XBP1 UPR activ, CHOP UPR activ)
C=CCN1CC[C@]23CCCCC2[C@H]1Cc1ccc(O)cc13 (stereo partly drawn)	none (no result: A1 inh, XBP1 UPR activ, CHOP UPR activ)
CN(CCc1ccccc1)Cc1c[nH]c2ccccc12	CHOP UPR activ 88 (no result: CHOP inhibitor) | CHOP UPR conf inactive
C=CCN1CC[C@]23c4c5ccc(O)c4O[C@@H]2/C(=N/N=C2\CC[C@@]4(O)C6Cc7ccc(O)c8c7[C@@]4(CCN6CC=C)[C@@H]2O8)CC[C@@]3(O)C1C5	none (no result: A1 inh, XBP1 UPR activ, CHOP UPR activ)
COc1ccc(-n2c(/C=C/c3ccc(O)c(OC)c3)nc3ccccc3c2=O)cc1	none (no result: CHOP inhibitor)
CCOC(=O)C1C(=O)NC23CCCC2C1c1ccccc1O3 (stereo not drawn)	none
COc1cccc(N2C(=O)/C(=C/c3ccc(C)o3)C(=O)NC2=S)c1	CHOP UPR activ 262 (no result: CHOP inhibitor) | CHOP UPR conf inactive
CCCCn1c(NC(=O)c2ccco2)c(C(=O)OCC)c2nc3ccccc3nc21	XBP1 UPR activ 40, CHOP UPR activ 47 | CHOP UPR conf inactive | XBP1 UPR conf inactive
CC(C)[N+](C)(CCC(C(N)=O)(c1ccccc1)c1ccccc1)C(C)C	none
CC(C)c1ccc(N2C(=O)NC(=O)/C(=C\C=C\c3ccco3)C2=O)cc1	CHOP inhibitor 104, CHOP UPR activ 250 | CHOP UPR conf 254
Cc1ccc(Cn2nnnc2CN2CCC(n3nnc4cc(C(F)(F)F)ccc43)CC2)cc1	none
O=c1[nH]c(=S)n(C2CC2)c(O)c1C=Nc1cccc(C(F)(F)F)c1	CHOP inhibitor 95, CHOP UPR activ 46 | CHOP UPR conf 36
COc1cc(/C=C/[N+](=O)[O-])ccc1O	CHOP UPR activ 189 | CHOP UPR conf 54
CCN(CC)c1ccc(/C=C/[N+](=O)[O-])cc1	XBP1 UPR activ 112 | XBP1 UPR conf 76
CCOc1ccc(N=Cc2c(O)n(Cc3ccccc3)c(=S)[nH]c2=O)cc1	none
C#CCN(C)[C@@H](C)Cc1ccccc1	none (no result: A1 inh, XBP1 UPR activ, CHOP UPR activ)
CCN(CC)c1ccc(N=Cc2c(O)n(Cc3ccccc3)c(=O)[nH]c2=O)cc1	CHOP inhibitor 96!, XBP1 UPR activ 31 | XBP1 UPR conf 35!
CCCCCn1c(=O)c(C(=O)Nc2ncccc2C)c(O)c2ccccc21	XBP1 UPR activ 36, CHOP UPR activ 46 (no result: CHOP inhibitor) | CHOP UPR conf inactive

From PubChem
